Data published in ChEMBL document CHEMBL2407064 (J Med Chem, 2013).
Calls of active or inactive are those of the source. The rule behind the calls is not given here.

Key:
[1] = target: T1, Neuronal acetylcholine receptor; alpha3/alpha6/beta2/beta3 (Homo sapiens, UniProt P17787+P32297+Q05901+Q15825); assay: Agonist activity at human alpha6/alpha3beta2beta3 nAChR expressed in human SHEP1 cells assessed as stimulation of 86Rb+ ion efflux after 5 mins by liquid scintillation counting analysis; assay type: cell-based
[2] = target: T1, Neuronal acetylcholine receptor; alpha3/alpha6/beta2/beta3; assay: Antagonist activity at human alpha6/alpha3beta2beta3 nAChR expressed in human SHEP1 cells assessed as inhibition of carbamylcholine-induced 86Rb+ ion efflux preincubated for 10 mins by liquid scintillation counting analysis; assay type: cell-based
[3] = target: T2, Acetylcholine receptor; alpha1/beta1/delta/gamma (Homo sapiens) (UniProt P02708+P07510+P11230+Q07001); assay: Antagonist activity at alpha1beta1gammadelta nAChR in human TE671/RD cells assessed as inhibition of carbamylcholine-induced 86Rb+ ion efflux preincubated for 10 mins by liquid scintillation counting analysis; assay type: cell-based
[4] = tested on: Mus musculus; assay: Antidepressant-like activity in BALB/cJ mouse assessed as decrease in immobility time at 1 mg/kg, po administered 30 mins before test measured for 6 mins by forced swimming test; assay type: functional, organism-based; set-up: dose 1 mg/kg
In short: (§1)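 Male BALB/cJ mice, 8–10 weeks old. Drugs dissolved in water and given i.p. or orally at 10 ml/kg, 30 min before the trial. Sertraline 20 mg/kg was the positive control. Each mouse was placed in a glass cylinder with 12 cm of 23 ± 1 °C water, and immobility (floating) was timed over a 6 min trial. ANOVA with Fisher's LSD; n = 9–10/group.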

[5] = target: T2, Acetylcholine receptor; alpha1/beta1/delta/gamma (Homo sapiens); assay: Agonist activity at alpha1beta1gammadelta nAChR in human TE671/RD cells assessed as stimulation of 86Rb+ ion efflux after 5 mins by liquid scintillation counting analysis; assay type: cell-based
In short: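 Human TE671/RD cells, which natively express muscle-type α1β1γδ nAChRs, maintained at low passage (1–26) and split 1/300 weekly. 86Rb+ efflux. Agonism given as EC50 with efficacy normalized to carbamylcholine.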

[6] = tested on: Mus musculus; assay: Antidepressant-like activity in BALB/cJ mouse assessed as decrease in immobility time at 1 mg/kg, ip administered 30 mins before test measured for 6 mins by forced swimming test; assay type: functional, organism-based; set-up: dose 1 mg/kg; in short: as §1
[7] = tested on: Mus musculus; assay: Antidepressant-like activity in BALB/cJ mouse assessed as decrease in immobility time at 1 to 10 mg/kg, ip administered 30 mins before test measured for 6 mins by forced swimming test; assay type: functional, organism-based; in short: as §1
[8] = tested on: Mus musculus; assay: Toxicity in BALB/cJ mouse assessed as occurrence of tremor at 5 mg/kg, ip; assay type: organism-based; set-up: dose 5 mg/kg, route intraperitoneal; settings: in vivo
[9] = tested on: Mus musculus; assay: Toxicity in BALB/cJ mouse assessed as mortality at 10 mg/kg, ip; assay type: organism-based; set-up: dose 10 mg/kg, route intraperitoneal; settings: in vivo
[10] = tested on: Mus musculus; assay: Toxicity in BALB/cJ mouse assessed as sedative effect at 5 mg/kg, ip; assay type: organism-based; set-up: dose 5 mg/kg, route intraperitoneal; settings: in vivo
[11] = tested on: Mus musculus; assay: Antidepressant-like activity in BALB/cJ mouse assessed as decrease in immobility time at 20 mg/kg, ip administered 30 mins before test measured for 6 mins by forced swimming test; assay type: functional, organism-based; set-up: dose 20 mg/kg; in short: as §1
[12] = target: T3, Neuronal acetylcholine receptor; alpha4/beta2 (Homo sapiens, UniProt P17787+P43681); assay: Antagonist activity at human alpha4beta2 nACHR expressed in human SHEP1 cells assessed as inhibition of carbamylcholine-induced 86Rb+ ion efflux preincubated for 10 mins by liquid scintillation counting analysis; assay type: cell-based
[13] = tested on: Salmonella typhimurium; assay: Genotoxicity in Salmonella typhimurium TA1537 at 50 to 100 uM by Ames test in presence of liver S9 fraction; assay type: toxicity, organism-based; settings: salmonella enterica subsp. enterica serovar typhimurium, s9, 100 µM
In short: (§2)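 Bacterial reverse mutation (Ames) test in TA98, TA100, TA1535 and TA1537 strains, with and without liver S9 metabolic activation. Test concentrations 5, 10, 50 and 100 μM.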

[14] = Metabolic stability in CD-1 mouse liver microsomes assessed as compound remaining at 0.1 uM after 1 hr; assay type: ADME, Microsome; settings: CD-1, liver microsomes; read-out: Stability
In short: (§3)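 Human or CD-1 mouse liver microsomes incubated with 0.1 μM test compound for 1 h. Percent parent compound remaining unchanged was measured.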

[15] = target: T4, hERG (KCNH2) (Homo sapiens, UniProt Q12809); assay: Inhibition of human ERG at 1 uM relative to control
In short: (§4)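 Human ERG inhibition tested at three concentrations (0.1, 1 and 10 μM), expressed as percent inhibition.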

[16] = target: T3, Neuronal acetylcholine receptor; alpha4/beta2; assay: Agonist activity at human alpha4beta2 nACHR expressed in human SHEP1 cells assessed as stimulation of 86Rb+ ion efflux after 5 mins by liquid scintillation counting analysis; assay type: cell-based
[17] = tested on: Salmonella typhimurium; assay: Genotoxicity in Salmonella typhimurium TA100 at 5 to 100 uM by Ames test; assay type: toxicity, organism-based; settings: salmonella enterica subsp. enterica serovar typhimurium; in short: as §2
[18] = tested on: Salmonella typhimurium; assay: Genotoxicity in Salmonella typhimurium TA1537 at 5 to 100 uM by Ames test; assay type: toxicity, organism-based; settings: salmonella enterica subsp. enterica serovar typhimurium; in short: as §2
[19] = tested on: Salmonella typhimurium; assay: Genotoxicity in Salmonella typhimurium TA1537 at 5 to 10 uM by Ames test in presence of liver S9 fraction; assay type: toxicity, organism-based; settings: salmonella enterica subsp. enterica serovar typhimurium, s9, 10 µM
[20] = Metabolic stability in human hepatocytes assessed as compound remaining at 1 uM after 2 hrs; assay type: ADME, cell-based, Hepatocyte; settings: read-out: Stability
In short: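 Cryopreserved human hepatocytes incubated with 1 μM test compound for 2 h. Percent parent compound remaining unchanged was measured.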

[21] = target: CYP2C19 (Homo sapiens, UniProt P33261); assay: Inhibition of CYP2C19 (unknown origin) at 10 uM relative to control; assay type: ADME
In short: (§5)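 Inhibition of CYP1A, CYP2C9, CYP2C19, CYP2D6 and CYP3A isoforms measured in the presence of 10 μM test compound, expressed as percent inhibition.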

[22] = tested on: Plasma; assay: Plasma protein binding in CD-1 mouse at 10 uM; assay type: ADME, cell-free
In short: (§6)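 Plasma protein binding measured in human and CD-1 mouse plasma at 10 μM test compound, given as percent bound.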

[23] = target: CYP2C9 (Homo sapiens, UniProt P11712); assay: Inhibition of CYP2C9 (unknown origin) at 10 uM relative to control; assay type: ADME; in short: as §5
[24] = Metabolic stability in human liver microsomes assessed as compound remaining at 0.1 uM after 1 hr; assay type: ADME, Microsome; settings: read-out: Stability; in short: as §3
[25] = tested on: Salmonella typhimurium; assay: Genotoxicity in Salmonella typhimurium TA98 at 5 to 100 uM by Ames test; assay type: toxicity, organism-based; settings: salmonella enterica subsp. enterica serovar typhimurium; in short: as §2
[26] = tested on: Salmonella typhimurium; assay: Genotoxicity in Salmonella typhimurium TA100 at 5 to 100 uM by Ames test in presence of liver S9 fraction; assay type: toxicity, organism-based; settings: salmonella enterica subsp. enterica serovar typhimurium, s9, 100 µM; in short: as §2
[27] = target: T4, hERG (KCNH2); assay: Inhibition of human ERG at 0.1 uM relative to control; in short: as §4
[28] = tested on: Salmonella typhimurium; assay: Genotoxicity in Salmonella typhimurium TA1535 at 5 to 100 uM by Ames test in presence of liver S9 fraction; assay type: toxicity, organism-based; settings: salmonella enterica subsp. enterica serovar typhimurium, s9, 100 µM; in short: as §2
[29] = tested on: Salmonella typhimurium; assay: Genotoxicity in Salmonella typhimurium TA98 at 5 to 100 uM by Ames test in presence of liver S9 fraction; assay type: toxicity, organism-based; settings: salmonella enterica subsp. enterica serovar typhimurium, s9, 100 µM; in short: as §2
[30] = Chemical stability of the compound at room temperature; assay type: physicochemical
[31] = tested on: CYP3A; assay: Inhibition of CYP3A (unknown origin) at 10 uM relative to control; assay type: ADME; settings: human; in short: as §5
[32] = tested on: Salmonella typhimurium; assay: Genotoxicity in Salmonella typhimurium TA1535 at 5 to 100 uM by Ames test; assay type: toxicity, organism-based; settings: salmonella enterica subsp. enterica serovar typhimurium; in short: as §2
[33] = target: CYP2D6 (Homo sapiens, UniProt P10635); assay: Inhibition of CYP2D6 (unknown origin) at 10 uM relative to control; assay type: ADME; in short: as §5
[34] = tested on: Caco-2; assay: Permeability from basolateral to apical side in human Caco2 cells at pH 7.4; assay type: ADME, cell-based; settings: caco-2, pH 7.4
In short: (§7)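 Bidirectional Caco-2 monolayer permeability, apical-to-basolateral and basolateral-to-apical, at pH 7.4 on both sides. Run with and without the P-gp inhibitor verapamil. Apparent permeability given in cm/s.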

[35] = target: T4, hERG (KCNH2); assay: Inhibition of human ERG at 10 uM relative to control; in short: as §4
[36] = tested on: Plasma; assay: Plasma protein binding in human at 10 uM; assay type: ADME, cell-free; in short: as §6
[37] = tested on: Caco-2; assay: Permeability from apical to basolateral side in human Caco2 cells at pH 7.4; assay type: ADME, cell-based; settings: caco-2, pH 7.4; in short: as §7
[38] = tested on: Salmonella typhimurium; assay: Genotoxicity in Salmonella typhimurium TA1537 up to 3 x 10^5 uM by Ames test; assay type: toxicity, organism-based; settings: salmonella enterica subsp. enterica serovar typhimurium
[39] = tested on: Salmonella typhimurium; assay: Genotoxicity in Salmonella typhimurium TA1537 up to 3 x 10^5 uM by Ames test in presence of liver S9 fraction; assay type: toxicity, organism-based; settings: salmonella enterica subsp. enterica serovar typhimurium

T1 sequence (P17787 whole entry): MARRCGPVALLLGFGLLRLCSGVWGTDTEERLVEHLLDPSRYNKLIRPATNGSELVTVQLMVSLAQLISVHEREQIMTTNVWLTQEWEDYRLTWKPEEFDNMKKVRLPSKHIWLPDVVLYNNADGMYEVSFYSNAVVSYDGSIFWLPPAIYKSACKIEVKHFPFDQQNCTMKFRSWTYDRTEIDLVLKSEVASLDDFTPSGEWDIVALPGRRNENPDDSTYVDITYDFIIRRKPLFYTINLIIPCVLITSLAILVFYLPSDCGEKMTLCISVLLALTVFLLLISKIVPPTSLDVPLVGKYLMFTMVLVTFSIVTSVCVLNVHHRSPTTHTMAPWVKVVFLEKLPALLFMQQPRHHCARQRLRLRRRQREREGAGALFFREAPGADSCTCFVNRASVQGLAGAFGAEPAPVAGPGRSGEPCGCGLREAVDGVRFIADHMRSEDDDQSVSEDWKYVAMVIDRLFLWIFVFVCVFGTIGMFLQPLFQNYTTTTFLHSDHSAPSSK
T1 sequence (P32297 whole entry): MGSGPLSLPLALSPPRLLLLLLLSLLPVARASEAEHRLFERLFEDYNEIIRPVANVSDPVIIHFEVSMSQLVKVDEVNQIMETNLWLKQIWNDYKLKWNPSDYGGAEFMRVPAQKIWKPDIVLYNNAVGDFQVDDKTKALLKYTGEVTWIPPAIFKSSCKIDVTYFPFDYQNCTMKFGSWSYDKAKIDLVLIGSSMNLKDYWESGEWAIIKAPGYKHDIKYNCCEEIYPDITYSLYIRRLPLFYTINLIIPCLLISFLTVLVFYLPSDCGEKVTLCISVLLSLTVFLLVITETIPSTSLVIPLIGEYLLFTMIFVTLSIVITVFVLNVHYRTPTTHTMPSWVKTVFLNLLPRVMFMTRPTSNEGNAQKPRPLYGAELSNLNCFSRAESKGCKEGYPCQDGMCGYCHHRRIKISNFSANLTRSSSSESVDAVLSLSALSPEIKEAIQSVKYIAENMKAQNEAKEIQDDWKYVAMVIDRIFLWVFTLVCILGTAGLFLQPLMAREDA
T1 sequence (Q15825 whole entry): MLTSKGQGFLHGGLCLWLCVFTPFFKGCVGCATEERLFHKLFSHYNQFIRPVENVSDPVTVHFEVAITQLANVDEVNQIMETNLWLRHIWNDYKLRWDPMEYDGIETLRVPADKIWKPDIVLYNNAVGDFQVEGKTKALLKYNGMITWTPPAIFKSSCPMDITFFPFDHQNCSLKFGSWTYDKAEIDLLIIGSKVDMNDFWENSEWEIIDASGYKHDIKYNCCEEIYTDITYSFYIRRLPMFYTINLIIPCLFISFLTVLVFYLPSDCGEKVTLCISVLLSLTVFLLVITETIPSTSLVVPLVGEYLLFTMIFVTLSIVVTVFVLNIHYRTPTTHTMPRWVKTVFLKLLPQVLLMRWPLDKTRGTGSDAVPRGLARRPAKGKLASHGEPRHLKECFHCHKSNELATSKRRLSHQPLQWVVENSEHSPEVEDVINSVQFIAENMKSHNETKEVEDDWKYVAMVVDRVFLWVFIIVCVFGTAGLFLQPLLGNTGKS
T1 sequence (Q05901 whole entry): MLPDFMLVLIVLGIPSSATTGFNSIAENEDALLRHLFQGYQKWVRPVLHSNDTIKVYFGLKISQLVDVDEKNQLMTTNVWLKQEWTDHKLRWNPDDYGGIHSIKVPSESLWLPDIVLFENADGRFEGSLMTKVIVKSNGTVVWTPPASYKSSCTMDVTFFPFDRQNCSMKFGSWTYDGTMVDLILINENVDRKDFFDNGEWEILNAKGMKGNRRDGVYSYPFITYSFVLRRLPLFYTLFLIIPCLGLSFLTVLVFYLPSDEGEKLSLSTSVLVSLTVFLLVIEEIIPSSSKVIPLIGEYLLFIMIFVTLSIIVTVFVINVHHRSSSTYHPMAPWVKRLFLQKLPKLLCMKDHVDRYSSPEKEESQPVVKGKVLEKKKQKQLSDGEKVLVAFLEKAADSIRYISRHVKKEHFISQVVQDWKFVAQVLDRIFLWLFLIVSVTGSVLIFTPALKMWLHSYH
T4 sequence (Q12809 whole entry): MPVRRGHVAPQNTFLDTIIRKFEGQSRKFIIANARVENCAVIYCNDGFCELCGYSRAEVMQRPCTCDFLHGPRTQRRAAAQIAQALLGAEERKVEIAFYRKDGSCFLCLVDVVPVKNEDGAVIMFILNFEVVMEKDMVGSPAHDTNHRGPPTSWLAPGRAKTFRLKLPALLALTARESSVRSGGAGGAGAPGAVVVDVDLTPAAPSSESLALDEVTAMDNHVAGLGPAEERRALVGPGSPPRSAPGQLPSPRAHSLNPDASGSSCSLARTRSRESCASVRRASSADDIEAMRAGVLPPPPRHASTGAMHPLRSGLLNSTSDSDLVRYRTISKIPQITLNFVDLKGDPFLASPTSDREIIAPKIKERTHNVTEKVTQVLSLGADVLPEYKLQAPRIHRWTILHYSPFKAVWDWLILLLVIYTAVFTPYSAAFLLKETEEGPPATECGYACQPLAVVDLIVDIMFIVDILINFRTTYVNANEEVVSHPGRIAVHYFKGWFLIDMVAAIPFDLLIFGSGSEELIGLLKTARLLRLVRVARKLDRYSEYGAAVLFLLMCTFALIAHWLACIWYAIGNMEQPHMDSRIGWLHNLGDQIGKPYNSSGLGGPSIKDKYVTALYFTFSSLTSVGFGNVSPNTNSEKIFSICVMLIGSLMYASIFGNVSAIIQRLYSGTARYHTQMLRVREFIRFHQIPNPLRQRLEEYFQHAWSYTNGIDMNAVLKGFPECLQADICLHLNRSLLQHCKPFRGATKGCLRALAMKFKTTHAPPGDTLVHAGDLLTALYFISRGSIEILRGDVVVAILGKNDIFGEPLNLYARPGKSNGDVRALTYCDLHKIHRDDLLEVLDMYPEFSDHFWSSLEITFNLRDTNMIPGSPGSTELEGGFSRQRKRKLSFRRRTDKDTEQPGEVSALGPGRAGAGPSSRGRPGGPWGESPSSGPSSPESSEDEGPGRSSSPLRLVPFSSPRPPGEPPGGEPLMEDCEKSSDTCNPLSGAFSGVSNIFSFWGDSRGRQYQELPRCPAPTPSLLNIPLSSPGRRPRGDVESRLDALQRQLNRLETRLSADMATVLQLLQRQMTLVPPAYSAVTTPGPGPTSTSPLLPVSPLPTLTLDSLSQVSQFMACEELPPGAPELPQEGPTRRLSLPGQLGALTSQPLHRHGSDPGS
T3 sequence (P17787 whole entry): as the sequence (P17787 whole entry) above
T3 sequence (P43681 whole entry): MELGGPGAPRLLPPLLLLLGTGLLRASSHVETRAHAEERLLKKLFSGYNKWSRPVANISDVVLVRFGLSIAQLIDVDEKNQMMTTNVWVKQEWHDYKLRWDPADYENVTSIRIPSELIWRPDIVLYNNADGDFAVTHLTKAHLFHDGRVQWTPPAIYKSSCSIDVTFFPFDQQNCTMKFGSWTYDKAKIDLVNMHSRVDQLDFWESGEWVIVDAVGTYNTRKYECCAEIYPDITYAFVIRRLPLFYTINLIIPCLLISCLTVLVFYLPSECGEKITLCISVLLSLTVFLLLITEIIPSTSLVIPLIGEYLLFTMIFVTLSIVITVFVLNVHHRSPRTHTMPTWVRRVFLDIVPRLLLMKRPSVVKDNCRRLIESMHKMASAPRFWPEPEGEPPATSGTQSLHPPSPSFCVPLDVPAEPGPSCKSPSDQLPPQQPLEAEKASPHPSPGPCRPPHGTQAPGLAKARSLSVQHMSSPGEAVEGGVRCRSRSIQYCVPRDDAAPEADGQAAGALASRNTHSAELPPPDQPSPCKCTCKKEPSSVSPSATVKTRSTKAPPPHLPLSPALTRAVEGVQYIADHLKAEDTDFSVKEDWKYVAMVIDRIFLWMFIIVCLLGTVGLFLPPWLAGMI
CYP2C9, sequence (P11712 whole entry): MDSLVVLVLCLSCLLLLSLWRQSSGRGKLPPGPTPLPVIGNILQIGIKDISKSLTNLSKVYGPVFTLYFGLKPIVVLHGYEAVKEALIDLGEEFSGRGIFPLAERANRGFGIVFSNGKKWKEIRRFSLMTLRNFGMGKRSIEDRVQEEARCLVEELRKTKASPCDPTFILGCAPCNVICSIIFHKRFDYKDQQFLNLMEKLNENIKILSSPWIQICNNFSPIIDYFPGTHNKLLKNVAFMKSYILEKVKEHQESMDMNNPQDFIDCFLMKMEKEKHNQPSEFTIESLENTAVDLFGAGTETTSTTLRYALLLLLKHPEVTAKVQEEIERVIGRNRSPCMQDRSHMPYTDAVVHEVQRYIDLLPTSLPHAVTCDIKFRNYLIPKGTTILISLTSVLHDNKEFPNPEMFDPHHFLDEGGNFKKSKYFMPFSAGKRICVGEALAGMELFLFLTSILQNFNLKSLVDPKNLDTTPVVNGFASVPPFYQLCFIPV
CYP2D6, sequence (P10635 whole entry): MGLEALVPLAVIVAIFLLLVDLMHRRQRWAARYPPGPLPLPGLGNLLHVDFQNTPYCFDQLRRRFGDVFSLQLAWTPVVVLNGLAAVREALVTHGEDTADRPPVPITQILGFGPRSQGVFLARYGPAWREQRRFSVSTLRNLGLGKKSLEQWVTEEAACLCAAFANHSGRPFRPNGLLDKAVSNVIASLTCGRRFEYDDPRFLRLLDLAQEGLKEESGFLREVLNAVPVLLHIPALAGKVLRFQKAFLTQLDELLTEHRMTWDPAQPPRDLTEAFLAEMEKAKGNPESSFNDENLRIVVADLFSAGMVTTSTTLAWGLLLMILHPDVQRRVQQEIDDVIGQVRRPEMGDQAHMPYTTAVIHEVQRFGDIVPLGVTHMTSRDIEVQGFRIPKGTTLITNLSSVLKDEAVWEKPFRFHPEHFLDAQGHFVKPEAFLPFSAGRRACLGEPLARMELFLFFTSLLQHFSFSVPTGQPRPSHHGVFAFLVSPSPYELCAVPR

COCC[C@H]1C[C@@H]1c1cncc(OC[C@@H]2CCN2)c1
EC50 [1]: 0.0074 µM | IC50 [2]: 0.0097 µM

COCC[C@H]1C[C@@H]1c1cncc(OC[C@@H]2CCCN2C)c1
inhibition [3]: inactive | Activity [4]: Active | Activity [5]: Active | Activity [6]: Active

COCC[C@H]1C[C@@H]1c1cncc(OC[C@@H]2CCCN2)c1
Activity [7]: inactive | inhibition [3]: inactive | EC50 [1]: 0.0515 µM | Activity [5]: Active | IC50 [2]: 0.223 µM

COCC[C@H]1C[C@@H]1c1cncc(OC[C@H]2CCNC2)c1.O=C(O)C(F)(F)F (single isomer, unassigned)
inhibition [3]: inactive | Activity [5]: Active | Activity [8]: Toxic | Activity [9]: Toxic | Activity [10]: Toxic

CN[C@H]1CC[C@@H](c2ccc(Cl)c(Cl)c2)c2ccccc21
Activity [11]: Active

COCC[C@H]1C[C@@H]1c1cncc(OC[C@@H]2CCCN2C)c1.O=C(O)C(F)(F)F
IC50 [12]: 0.02 µM | Activity [13]: Toxic | remaining at 1 h, 0.1 µM [14]: 90.1% | inhibition at 1 µM [15]: 7% | EC50 [16]: 0.0144 µM | Activity [17]: Non-toxic | Activity [18]: Non-toxic | Activity [19]: Non-toxic | remaining at 2 h, 1 µM [20]: 85.7% | inhibition at 10 µM [21]: 21% | PPB [22]: 11% | EC50 [1]: 0.009 µM | inhibition at 10 µM [23]: 30% | remaining at 1 h, 0.1 µM [24]: 103% | Activity [25]: Non-toxic | Activity [26]: Non-toxic | inhibition at 0.1 µM [27]: 4% | Activity [28]: Non-toxic | Activity [29]: Non-toxic | Stability [30]: Stable | inhibition at 10 µM [31]: 10% | Activity [32]: Non-toxic | inhibition at 10 µM [33]: 44% | permeability [34]: 18.4 ×10⁻⁶ cm/s | inhibition at 10 µM [35]: 23% | PPB [36]: 31% | IC50 [2]: 0.0239 µM | permeability [37]: 90.9 ×10⁻⁶ cm/s

COCC[C@H]1C[C@@H]1c1cncc(OC[C@@H]2CCCN2C)c1.O=C(O)C(O)C(O)C(=O)O
Activity [38]: Non-toxic | Activity [39]: Non-toxic
